Screening results (PubChem BioAssay)
hERG protect – hERG (human) protection from proarrhythmic block. Q12809. CHO-hERG, FluxOR thallium flux, dofetilide IC70 present. activation (rescue from dofetilide block), less the hit threshold, % at 10 µM. 310,000 tested, 0.51% active. AID 1511;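 active means activation above the mean of controls blocked by dofetilide plus 5 SD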;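 further: thallium influx through hERG after potassium depolarization seen as dye fluorescence rise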
Kir21 inh – inhibitors of mouse Kir2.1 inward-rectifier potassium channel; AID 1672; P35561; 310,000 tested, 0.85% active; B-score at 10 µM; HEK293-Kir2.1, FluxOR thallium flux fluorescence; hits give low values;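 active means fluorescence ratio B-score at or below minus 3 SD of library scores, with starting-brightness B-score within 2 SD, cut at about -4.2 in these data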;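 further: channel flux triggered by added potassium and thallium sulfate stimulus; B-score of peak minus minimum fluorescence over baseline after thallium stimulus; more negative B-score means stronger Kir2.1 block with less thallium influx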
KCNQ1 act – potentiates or activates the human KCNQ1 potassium channel. P51787. CHO-K1 KCNQ1, thallium flux FluxOR fluorescence; hits give high values. B-score at 10 µM. 310,000 tested, 0.35% active. AID 2648;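 active means fluorescence ratio B-score, a plate-corrected score, at least three library SD, with initial intensity B-score within 5 SD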
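System: CHO-K1 cells stably expressing KCNQ1 / Medium: assay buffer for compound exposure, DMSO matched across wells / Reagent: thallium- and potassium-containing depolarizing buffer / Compound: one concentration, matched DMSO / Incubation: 20 min compound pretreatment at room temperature / Measured by: kinetic FluxOR fluorescence, 10 s baseline plus 110 s post-stimulus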
KCNK9 block – inhibitors of human KCNK9 two-pore domain potassium channel. B-score at 10 µM. 310,000 tested, 1.2% active. HEK293 KCNK9, FluxOR thallium flux fluorescence; hits give low values;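 active means ratio B-score over 3 SD below the library mean, with starting fluorescence within 5 SD of its mean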;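 further: negative B-score means less thallium flux so channel inhibition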
Target sequence (Q9NPC2 whole entry, looked up, the tested form may be a part): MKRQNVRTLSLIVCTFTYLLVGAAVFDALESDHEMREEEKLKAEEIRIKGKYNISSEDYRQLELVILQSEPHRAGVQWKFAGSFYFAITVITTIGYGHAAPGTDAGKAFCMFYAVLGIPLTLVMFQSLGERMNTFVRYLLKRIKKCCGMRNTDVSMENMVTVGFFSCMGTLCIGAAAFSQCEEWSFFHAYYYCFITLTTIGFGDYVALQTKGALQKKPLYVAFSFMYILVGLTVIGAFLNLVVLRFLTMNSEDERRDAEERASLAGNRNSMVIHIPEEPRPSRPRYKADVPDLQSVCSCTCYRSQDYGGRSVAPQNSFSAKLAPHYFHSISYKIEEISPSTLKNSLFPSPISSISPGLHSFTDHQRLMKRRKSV
KCNQ1 block – blocks the human KCNQ1 potassium channel; P51787; CHO-K1 KCNQ1, FluxOR thallium flux fluorescence; hits give high values; B-score at 10 µM; 310,000 tested, 1.3% active; AID 2642;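 active means compounds whose thallium flux B-score, printed positive for inhibition, exceeds three library SD while starting fluorescence stays within three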;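 further: channel opened by potassium depolarization with thallium stimulus after 20 min compound exposure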
KCNK3 inh – human KCNK3 channel inhibition, primary screen. O14649. CHO-KCNK3 thallium flux, FluxOR fluorescence; hits give low values. B-score at 10 µM. 340,000 tested, 0.84% active. AID 602410;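 active means B-score under library mean minus 4 SD, starting fluorescence ratio at most library mean plus 5 SD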;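 further: more negative B-score means stronger inhibition of thallium flux through KCNK3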
Hits are given with their value; i = inactive; nt = no result given. The list is not random: actives were taken first. Their share in the collection is about 3.7%.

SMILES | hERG protect | Kir21 inh | KCNQ1 act | KCNK9 block | KCNQ1 block | KCNK3 inh
Cc1ccc(CN2CCN(/N=C/c3cccs3)CC2)cc1 | i | i | i | i | i | i
N#CC(C#N)=Cc1c[nH]c(=O)c(C#N)c1Nc1ccccc1 | i | i | i | i | i | i
COc1cccc(C(C[N+](=O)[O-])c2c(C)[nH]n(-c3ccccc3)c2=O)c1 (configuration not stated) | i | -13 | i | i | 8 | i
CCOC(=O)N1CCN(S(=O)(=O)c2ccc3c(c2)OCC(=O)N3)CC1 | 10 | i | i | i | i | i
CC1CCCC(n2c(=S)[nH]c3ccccc3c2=O)C1C (configuration not stated) | i | i | 41 | i | i | i
CC(C)Oc1ccc(OCCCN2CCCCCC2)cc1 | i | i | i | i | i | i
CC(NC(=O)Nc1cccc([N+](=O)[O-])c1)(C(F)(F)F)C(F)(F)F | i | i | i | i | 12 | i
CC(=O)OCCNc1cc(Sc2nc3ccccc3[nH]2)c2nonc2c1[N+](=O)[O-] | i | -4.5 | i | -8.1 | 7 | i
O=C(OC(C(=O)Nc1cc(Cl)cc(Cl)c1)c1ccccc1)C1=COCCO1 (configuration not stated) | i | i | i | i | i | i
O=C(O)C1=CC[C@@H](c2ccc(Cl)cc2)N(S(=O)(=O)c2ccc(Cl)cc2)[C@H]1c1cccc(Cl)c1 | nt | nt | nt | nt | nt | i
COCCn1c(=S)[nH]c2ncccc2c1=O | i | i | i | i | i | i
O=C(NNc1c2ccccc2nc2ccccc12)c1ccccc1O | i | i | i | i | i | i
CCn1c(=O)c(C(=O)NNS(=O)(=O)c2ccc(Br)cc2)c(O)c2ccccc21 | i | i | i | i | 6 | i
CSc1nc2ccccc2n1CC(=O)Nc1cc(C(F)(F)F)ccc1N1CCOCC1 | i | i | i | -7.77 | i | i
Cc1nc(Sc2nnnn2-c2ccccc2)c(C#N)c(C)c1C | i | -4.87 | i | i | i | i
CCNc1nc(NCC)n2c(SCC(=O)Nc3ccccc3)nnc2n1 | 6.5 | i | i | i | i | i
O=C(CN1C(=O)NC2(CCCCC2)C1=O)N1CCN(c2ncccn2)CC1 | nt | nt | nt | nt | nt | i
CCCCCCCNC(=O)C1(CC2CC(c3ccc(Cl)cc3)=NO2)CCN(C(=O)OC(C)(C)C)CC1 (configuration not stated) | i | i | i | i | 8 | i
COc1ccc(CC(=O)Nc2nc(-c3cc(OC)ccc3OC)cs2)cc1 | i | i | i | i | i | i
CC(=O)c1c(CSc2ccccc2)oc2ccc(O)c(CN(C)C)c12 | i | -6.5 | i | i | i | i
COc1cccc(NC(=S)N(Cc2ccco2)C(C)c2ccco2)c1 (configuration not stated) | i | i | i | i | i | i
CC1=C(C)C(=O)C(CCCCC#CCCCC#CCO)=C(C)C1=O | i | i | i | i | i | -14
Cc1cn2c(nc1=O)OC1C(O)C(COC(=O)c3ccccc3)OC12 (configuration not stated) | 5.0 | i | i | i | i | i
Clc1ccc(N2N=C(c3cccs3)CC2c2ccco2)cc1 (configuration not stated) | i | i | i | i | 8 | i
CC(Sc1n[nH]c(N)n1)C(=O)Nc1cccc2ccccc12 (configuration not stated) | nt | nt | nt | nt | nt | i
SMILES | hERG protect | Kir21 inh | KCNQ1 act | KCNK9 block | KCNQ1 block | KCNK3 inh
O=C(Nc1nc(-c2ccccc2)cs1)c1cccc([N+](=O)[O-])c1 | i | i | i | i | i | i
COc1ccccc1/C=C/C=N/n1c(-c2ccccc2)n[nH]c1=S | i | i | i | i | i | i
CC(=O)c1c(OC(=O)c2ccc(C)cc2)c2ccccc2n1C | i | i | i | -7.2 | i | i
Cc1ccc(OCC(=O)NCc2cccs2)c([N+](=O)[O-])n1 | i | i | i | i | i | i
CC(C)C[C@H]1C(=O)N2CCC[C@H]2[C@]2(O)O[C@](NC(=O)[C@@H]3C=C4c5cccc6[nH]c(Br)c(c56)CC4N(C)C3)(C(C)C)C(=O)N12 (some centres not stated) | i | i | i | i | 6 | i
CCOC(=O)C1=C(C)N=C2SC(C(=O)OC)=CC(=O)N2C1c1ccc(OC)cc1 (configuration not stated) | i | -5.72 | i | i | i | i
CC1(C)CC(n2c(NCCO)nc3c(c2=O)C2(CCCC2)Cc2ccccc2-3)CCO1 (configuration not stated) | i | i | i | i | i | i
S=C(Nc1ccccc1Cl)NC1CCN(Cc2ccccc2)CC1 | i | -6.7 | i | i | i | i
